# Calls of active or inactive are those of the source. The rule behind the calls is not given here.
# Experiments:
# [1] = system: Mus musculus; assay: Anticonvulsant activity against subcutaneous metrazole-induced seizures in albino CF1 mouse at 300 mg/kg, ip after 4 hrs; format: functional, organism-based; parameters: dose 300 mg/kg
# Summary of the method: (§1)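 Subcutaneous Metrazol seizure test under the NINDS ASP, using ip dosing to mice, typically at 300 mg/kg. Protection was assessed at 0.5 and 4 h.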
# [2] = system: Rattus norvegicus; assay: Protective index, ratio of TD50 for po dosed albino Sprague-Dawley rat to ED50 for po dosed albino Sprague-Dawley rat; format: functional
# Summary of the method: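 Protective index was calculated as TD50/ED50 for the same species and route: mouse ip (rotorod TD50, MES ED50) and rat po.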
# [3] = system: Mus musculus; assay: Anticonvulsant activity against subcutaneous metrazole-induced seizures in albino CF1 mouse at 300 mg/kg, ip after 0.5 hrs; format: functional, organism-based; parameters: dose 300 mg/kg; summary of the method: as §1
# [4] = system: Rattus norvegicus; assay: Anticonvulsant activity in po dosed albino Sprague-Dawley rat seizure model assessed as protection against hind limb extension by MES test; format: functional; conditions: Hindlimb
# Summary of the method: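 MES seizure protection was tested in Sprague Dawley rats dosed orally, through the NINDS ASP. The ED50 is expressed in mg/kg.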
# [5] = system: Rattus norvegicus; assay: Anticonvulsant activity against subcutaneous metrazole-induced seizures in albino Sprague-Dawley rat at 300 mg/kg, ip after 4 hrs; format: functional, organism-based; parameters: dose 300 mg/kg
# [6] = system: Mus musculus; assay: Anticonvulsant activity in ip dosed albino CF1 mouse seizure model assessed as protection against hind limb extension by MES test; format: functional; conditions: albino CF1, Hindlimb
# Summary of the method: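 Maximal electroshock seizure test run by the NINDS ASP (Stables and Kupferberg procedures). Compounds were given intraperitoneally to mice, and the ED50 for seizure protection is reported in mg/kg.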
# [7] = system: Rattus norvegicus; assay: Anticonvulsant activity against subcutaneous metrazole-induced seizures in albino Sprague-Dawley rat at 300 mg/kg, ip after 0.5 hrs; format: functional, organism-based; parameters: dose 300 mg/kg
# [8] = Behavioral toxicity in po dosed albino Sprague-Dawley rat; format: organism-based; conditions: in vivo
# Summary of the method: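 Behavioral toxicity was recorded as observed effects in rats after oral administration, within the NINDS ASP screen.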
# [9] = Neurological toxicity in ip dosed albino CF1 mouse assessed as neurological impairment by rotarod test; format: organism-based; conditions: in vivo
# Summary of the method: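 Neurological impairment was measured with the rotorod test in mice dosed intraperitoneally. The median dose (TD50, mg/kg) was determined only for compounds with significant MES activity.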
SMILES,Activity [1],PI [2],Activity [3],ED50 [4] [mg/kg],Activity [5],ED50 [6] [mg/kg],Activity [7],TD50 [8] [mg/kg],TD50 [9] [mg/kg]
C#Cc1ccc(CNC(=O)[C@@H](COC)NC(C)=O)cc1,inactive,>74,inactive,3.4,inactive,3,inactive,> 250,
COC[C@H](NC(C)=O)C(=O)NCc1ccc(C#C[Si](C)(C)C)cc1,inactive,,inactive,> 30,inactive,30,inactive,> 30,100
COC[C@H](NC(C)=O)C(=O)NCc1ccc(C#N)cc1,inactive,,inactive,> 30,inactive,100,inactive,> 30,> 300
COC[C@H](NC(C)=O)C(=O)NCc1ccccc1,inactive,,inactive,,inactive,,inactive,> 30,> 300
COC[C@@H](NC(C)=O)C(=O)NCc1ccc(C(C)C)cc1,inactive,,inactive,> 30,inactive,10,inactive,> 30,100
COC[C@H](NC(C)=O)C(=O)NCc1ccc(I)cc1,inactive,,inactive,> 30,inactive,100,inactive,> 30,> 300
CCc1ccc(CNC(=O)[C@@H](COC)NC(C)=O)cc1,inactive,>14,inactive,18,inactive,10,inactive,> 250,30
COC[C@@H](NC(C)=O)C(=O)NCc1ccccc1OC(F)(F)F,inactive,>22,inactive,23,inactive,30,inactive,> 500,100
COC[C@H](NC(C)=O)C(=O)NCc1ccc(N=[N+]=[N-])cc1,inactive,,inactive,,inactive,100,inactive,> 30,> 300
CCc1ccc(CNC(=O)[C@H](COC)NC(C)=O)cc1,inactive,,inactive,> 30,inactive,100,inactive,> 30,100
COC[C@@H](NC(C)=O)C(=O)NCc1ccccc1F,inactive,>2.7,inactive,11,inactive,10,inactive,> 30,100
COC[C@@H](NC(C)=O)C(=O)NCc1ccc(NC(=O)C(F)(F)F)cc1,inactive,,inactive,> 30,inactive,> 300,inactive,> 30,100
COC[C@@H](NC(C)=O)C(=O)NCc1ccc(C(C)(C)C)cc1,inactive,,inactive,> 30,inactive,100,inactive,> 30,100
COC[C@@H](NC(C)=O)C(=O)NCc1ccc(OC)cc1,inactive,>18,inactive,28,inactive,30,inactive,> 500,100
